# Laboratory results taken from ChEMBL document CHEMBL1122033, “Chemistry and hypoglycemic activity of N-[[(Dialkylamino)alkoxy]phenyl]benzamidines” (J Med Chem, 1982).
# Tests used:
# Rattus norvegicus [1] = experiment: Blood sugar lowering (hypoglycemic activity) in the glucose-primed rat at a dose of 100 mg/kg; Decrease in blood sugar level.; format: functional
# How it was run: (§1)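 Male Sprague–Dawley rats, 140–150 g, groups of six, fasted 16 h. Each rat got 100 mg glucose s.c. in 0.5 mL isotonic NaCl, then the test agent at once orally as an aqueous carboxymethylcellulose suspension (0.5 mL); controls got vehicle. At 2 h, under light ether, blood was taken by cardiac puncture. Glucose was read by Autoanalyzer (Hoffman method). Values are percent difference from vehicle controls.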
# [2] = Dose that produces lethality in 50% (LD50) of male and female carworth farms CF-1 strain mice weighing 16-25 g oral (po) route of administration; format: ADME, organism-based; conditions: both, CF-1, mouse, in vivo
# How it was run: (§2)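 Four mice per dose level. Drug dissolved in distilled water and suspended in 0.5% carboxymethylcellulose or 0.5% gelatin, with pH adjusted by 1 N HCl or 1 N NaOH where the drug tolerated it. Doses logarithmically spaced, given orally or intraperitoneally. Mice observed 7 days after dosing. LD50 derived by the Bliss method, expressed in mg/kg.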
# [3] = Lethality in 50% (LD50) of male and female CF-1 strain mice weighing 16-25g, intraperitoneal administration; format: ADME, organism-based; conditions: both, CF-1, mouse, in vivo, ip; how it was run: as §2
# Rattus norvegicus [4] = experiment: Compound was evaluated for the blood sugar lowering (hypoglycemic activity) in the glucose-primed rat at a dose of 100 mg/kg; format: functional; how it was run: as §1
# Rattus norvegicus [5] = experiment: Compound was evaluated for the blood sugar lowering (hypoglycemic activity) in the glucose-primed rat at a dose of 100 mg/kg; Increase in blood sugar level; format: functional; how it was run: as §1
# Rattus norvegicus [6] = experiment: Evaluated in glucose-primed, fasted rat for the percentage reduction in blood glucose level after 2 hr as compared to control groups at a dose of 50 mg of free base / kg body weight administered orally; format: functional; how it was run: as §1
# Monkey [7] = experiment: Evaluated in normal, fasted monkey for the percentage reduction in blood glucose level as compared to pretreatment blood glucose values at a dose of 150 mg of free base / kg body weight administered orally; format: functional, Cercopithecidae
# How it was run: (§3)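 Male and female rhesus monkeys (2–3 kg) were food-deprived, with water, for 18 h. Pretreatment blood was taken from the popliteal vein. Dosing was oral by stomach tube, with repeat sampling 5 h post-dose. Results are percent reduction in blood glucose relative to pretreatment values.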
# [8] = Lethal dose required to produce 50% lethality in male and female carworth farms CF-1 strain mice weighing 16-25 g administered orally; conditions: both, CF-1, in vivo, po
# Rattus norvegicus [9] = experiment: Evaluated in alloxanized, diabetic rat for the percentage reduction in blood glucose level as compared to pretreatment blood glucose values at a dose of 200 mg of free base / kg body weight administered orally.; format: functional
# How it was run: (§4)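 Three days later, rats positive for urine glucose (reagent strip) formed groups of six. Tail-vein blood was taken before oral dosing and again at 5 h. Percent reduction is versus pretreatment glucose.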
# Rattus norvegicus [10] = experiment: Evaluated in glucose-primed, fasted rat for the percentage reduction in blood glucose level after 2 h as compared to control groups at a dose of 25 mg of free base / kg body weight administered orally; format: functional; how it was run: as §1
# Rattus norvegicus [11] = experiment: Evaluated in glucose-primed, fasted rat for the percentage reduction in blood glucose level after 2 hr as compared to control groups at a dose of 100 mg of free base / kg body weight administered orally; format: functional; how it was run: as §1
# Rattus norvegicus [12] = experiment: Evaluated in alloxanized, diabetic rat for the percentage reduction in blood glucose level as compared to pretreatment blood glucose values at a dose of 100 mg of free base / kg body weight administered orally.; format: functional; how it was run: as §4
# Cavia porcellus [13] = experiment: Evaluated in normal, fasted guinea pig for the percentage reduction in blood glucose level after 5 hr as compared to pretreatment blood glucose values at a dose of 100 mg of free base / kg body weight administered orally; format: functional
# How it was run: (§5)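 Male and female Hartley guinea pigs, 450–500 g, were food-deprived (water allowed) 18 h and split by sex into groups of four. A zero-time blood sample was taken by cardiac puncture, then drug was given, and blood was drawn again 5 h later. Percent reduction in blood glucose is relative to pretreatment values.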
# Rattus norvegicus [14] = experiment: Evaluated in glucose primed, adrenalectomized rat for the percentage reduction in blood glucose level as compared to pretreatment blood glucose values at a dose of 25 mg of free base / kg body weight administered orally
# [15] = Lethal dose required to produce 50% lethality in male and female carworth farms CF-1 strain mice weighing 16-25 g administered intraperitoneally; conditions: both, CF-1, rat, in vivo, ip
# Monkey [16] = experiment: Evaluated in normal, fasted monkey for the percentage reduction in blood glucose level after 5 hr as compared to pretreatment blood glucose values at a dose of 10 mg of free base / kg body weight administered orally; format: functional, Cercopithecidae; how it was run: as §3
# Cavia porcellus [17] = experiment: Evaluated in normal, fasted guinea pig for the percentage reduction in blood glucose level after 5 hr as compared to pretreatment blood glucose values at a dose of 25 mg of free base / kg body weight administered orally; format: functional; how it was run: as §5
# Rattus norvegicus [18] = experiment: Evaluated in alloxanized, diabetic rat for the percentage reduction in blood glucose level after 5 hr as compared to pretreatment blood glucose values at a dose of 100 mg of free base / kg body weight administered orally; format: functional; how it was run: as §4
# Rattus norvegicus [19] = experiment: Compound was evaluated for the blood sugar lowering (hypoglycemic activity ) in the glucose-primed rat at a dose of 50 mg of base/kg; format: functional; how it was run: as §1
Compound,Change (Rattus norvegicus [1]) [%],LD50 [2] [mg/kg],LD50 [3] [mg/kg],also measured
CCN(CC)CCOc1ccc(N/C(=N\c2ccccc2)c2ccccc2)cc1.O=C(O)C(=O)O,6.8,687,100,–
COc1ccc(N/C(=N/c2ccc(OCCCN(C(C)C)C(C)C)cc2)c2ccccc2)cc1.Cl,34.1,450,108,–
Cc1cccc(/N=C(\Nc2ccc(OCCN(C(C)C)C(C)C)cc2)c2ccccc2)c1C,23.2,1000,360,–
Cl.c1ccc(/N=C(\Nc2ccc(SCCN3CCCC3)cc2)c2ccccc2)cc1,12.5,587,200,–
C=CC/N=C(\Nc1ccc(OCCN(C(C)C)C(C)C)cc1)c1ccccc1,15,653,125,–
COc1ccc(/C(=N\c2ccc(OCCN(C(C)C)C(C)C)cc2)Nc2ccccc2)cc1.Cl,18.5,475,140,–
Br.c1ccc(CN(CCOc2ccc(N/C(=N\c3ccccc3)c3ccccc3)cc2)Cc2ccccc2)cc1,–,–,–,Change (Rattus norvegicus [4]): 0%
Br.c1ccc(/N=C(\Nc2ccc(OCCN3CCCCC3)cc2)c2ccccc2)cc1,–,467,142,Change (Rattus norvegicus [5]): 5.2%
Br.CN(CCOc1ccc(N/C(=N\c2ccccc2)c2ccccc2)cc1)Cc1ccccc1,15.9,500,233,–
Br.c1ccc(/N=C(\Nc2ccc(OCCCN3CCCC3)cc2)c2ccccc2)cc1,23.5,543,125,–
CC(C)N(CCOc1ccc(N/C(=N\Cc2ccccc2)c2ccccc2)cc1)C(C)C.Cl,–,450,187,Change (Rattus norvegicus [4]): 0%
CCCCN(CCCC)CCCOc1ccc(N/C(=N\c2ccccc2)c2ccccc2)cc1.Cl,10.9,867,148,–
CN(CCOc1ccc(N/C(=N\c2ccccc2)c2ccccc2)cc1)c1ccccc1,10.3,1000,587,–
CC(C)N(CCOc1ccc(N/C(=N\c2ccccc2)c2ccc(Cl)cc2)cc1)C(C)C.Cl,3.2,1000,400,–
CC(C)N(CCOc1ccc(N/C(=N\c2ccc(Cl)cc2)c2ccccc2)cc1)C(C)C.Cl,30.9,–,–,Reduction (Rattus norvegicus [6]): 23.5%; Reduction (Monkey [7]): 35%; LD50 [8]: 1000 mg/kg; Reduction (Rattus norvegicus [9]): 28.8%; Reduction (Rattus norvegicus [10]): 18.8%; Reduction (Rattus norvegicus [11]): 30.9%; Reduction (Rattus norvegicus [12]): 7.4%; Reduction (Cavia porcellus [13]): 14%; Reduction (Rattus norvegicus [14]): 31.4%; LD50 [15]: 1000 mg/kg
CC(C)N(CCOc1ccccc1/N=C(/Nc1ccccc1)c1ccccc1)C(C)C.Cl,18.3,840,253,–
CCCCNC(=N)NC(=N)N [BUFORMIN],–,–,–,LD50 [8]: 500 mg/kg; Reduction (Rattus norvegicus [11]): 0%; LD50 [15]: 140 mg/kg
CC(C)N(CCOc1ccc(N/C(=N\c2ccc(Cl)cc2)c2ccccc2)cc1)C(C)C,31,1000,1000,–

Compound,Change (Rattus norvegicus [1]) [%],LD50 [2] [mg/kg],LD50 [3] [mg/kg],also measured
CN/C(=N/c1ccc(OCCN(C(C)C)C(C)C)cc1)c1ccccc1,–,500,112,Change (Rattus norvegicus [5]): 13.1%
CC(C)N(CCOc1ccc(N/C(=N\c2ccc(Cl)c(Cl)c2)c2ccccc2)cc1)C(C)C.Cl,13.8,1000,400,–
Br.c1ccc(/N=C(\Nc2ccc(OCCN3CCOCC3)cc2)c2ccccc2)cc1,–,715,400,Change (Rattus norvegicus [4]): 0%
N=C(N)NC(=N)NCCc1ccccc1 [PHENFORMIN],–,–,–,Reduction (Monkey [16]): 50%; Reduction (Cavia porcellus [17]): 46%; Reduction (Rattus norvegicus [11]): 0%; Reduction (Rattus norvegicus [18]): 62%
Br.CN(C)CCOc1ccc(N/C(=N\c2ccccc2)c2ccccc2)cc1,–,500,112,Change (Rattus norvegicus [5]): 13.1%
Br.CCN/C(=N/c1ccc(OCCN(C(C)C)C(C)C)cc1)c1ccccc1,6.8,687,100,–
CC(C)CN/C(=N/c1ccc(OCCN(C(C)C)C(C)C)cc1)c1ccccc1,22.8,360,80,–
CC(C)N(CCCOc1ccc(N/C(=N\c2ccc(Cl)cc2)c2ccccc2)cc1)C(C)C.Cl,18.3,1000,187,–
Br.COc1ccc(N/C(=N/c2ccc(OCCCN3CCCC3)cc2)c2ccccc2)cc1,25.7,400,108,–
COc1ccc(/C(=N\c2ccc(OCCN3CCCC3)cc2)Nc2ccccc2)cc1.Cl,14,–,–,–
COc1ccc(N/C(=N/c2ccc(OCCN(C(C)C)C(C)C)cc2)c2ccccc2)cc1.Cl,33.5,687,160,–
CC(C)N(CCSc1ccc(N/C(=N\c2ccccc2)c2ccccc2)cc1)C(C)C.Cl,35.6,400,285,–
Br.CC(C)N(CCOc1ccc(N/C(=N\c2ccc(F)cc2)c2ccccc2)cc1)C(C)C,26,630,143,–
CC(C)N(CCOc1ccc(N/C(=N\C2CCCCC2)c2ccccc2)cc1)C(C)C,9.8,373,137,–
Br.COc1ccc(N/C(=N/c2ccc(OCCN3CCCC3)cc2)c2ccccc2)cc1,35,900,148,–
CC(C)N(CCOc1cccc(N/C(=N\c2ccccc2)c2ccccc2)c1)C(C)C.Cl,–,240,107,Change (Rattus norvegicus [19]): 28.1%
Br.COc1ccc(N/C(=N/c2ccc(OCCCN3CCCC3)cc2)c2ccc(C)cc2)cc1,12.6,400,43,–
CCCCN(CCCC)CCOc1ccc(N/C(=N\c2ccccc2)c2ccccc2)cc1.Cl,22.5,800,160,–
